ChEMBL document CHEMBL3286193, “Discovery of a series of 2,5-diaminopyrimidine covalent irreversible inhibitors of Bruton's tyrosine kinase with in vivo antitumor activity” (J Med Chem, 2014)
In brackets after ≈: the same amount, converted by molar mass. Activity calls are given as the source filed them. The rule behind the calls is not given here.

Legend:
[1] = species: Homo sapiens; test: Inhibition of VEGFR (unknown origin) at 0.5 uM by [33P]-ATP filter binding assay
In short: (§1)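 Kinase panel of 18 enzymes; inhibition tested at 0.5 μM. Values are means of duplicates.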

[2] = molecular target: Tyrosine-protein kinase SYK (Homo sapiens) (UniProt P43405); test: Inhibition of SYK (unknown origin) at 0.5 uM by [33P]-ATP filter binding assay; in short: as §1
[3] = molecular target: Protein kinase C alpha type (Homo sapiens) (UniProt P17252); test: Inhibition of PKC-alpha (unknown origin) at 0.5 uM by [33P]-ATP filter binding assay; in short: as §1
[4] = molecular target: Receptor tyrosine-protein kinase erbB-2 (Homo sapiens, UniProt P04626); test: Inhibition of HER2 (unknown origin) after 1 hr by HTRF assay
In short: (§2)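 Recombinant kinases tested by HTRF KinEase protocol. Enzyme preincubated with inhibitor for a fixed 10 min. IC50 values are means of duplicates.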

[5] = molecular target: T1, Tyrosine-protein kinase BTK (Homo sapiens, UniProt Q06187); test: Binding affinity to Btk kinase domain (387 to 659) (unknown origin) assessed as compound-protein covalent adduct formation at 1:3 protein to compound molar ratio at 4 degC after 1 hr by LC-MS analysis
In short: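 Btk kinase domain (residues 387−659, MW 32136) incubated with 3 equiv of compound at 4 °C for 1 h. Mass spectrometry of the intact protein checked for mass peak shift consistent with 1-to-1 protein−compound adducts.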

[6] = molecular target: T1, Tyrosine-protein kinase BTK; test: Binding affinity to Btk kinase domain (387 to 659) (unknown origin) assessed as compound-protein covalent adduct formation at Cys481 residue at 1:3 protein to compound molar ratio incubated for 3 hrs at 0 degC followed by overnight incubation with trypsin at 37 degC by LC-MS analysis
In short: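 Covalent Btk kinase-domain adduct digested with trypsin. Resulting peptide fragments analyzed by mass spectrometry to locate the modified residue.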

[7] = tested on: MM1R; test: Cytotoxicity against human MM1R cells assessed as growth inhibition at 1 to 10 uM after 72 hrs by CellTiter-Glo luminescent cell viability assay; type: functional, cell-based
[8] = Cytotoxicity against human Pfeiffer cells assessed as growth inhibition after 72 hrs by CellTiter-Glo luminescent cell viability assay; type: functional; details: Homo sapiens, Pfeiffer, 72 h
In short: (§3)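 Lymphoma cells seeded at 5000 cells/well, incubated 24 h, then exposed to compounds for 72 h. Viability read by CellTiter-Glo luminescence. GI50 from dose−response curves, mean of two or three independent experiments in triplicate.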

[9] = Cytotoxicity against human SU-DHL6 cells assessed as growth inhibition after 72 hrs by CellTiter-Glo luminescent cell viability assay; type: functional, SU-DHL-6; details: Homo sapiens, SU-DHL-6, 72 h; in short: as §3
[10] = tested on: WSU-NHL; test: Cytotoxicity against human WSU-NHL cells assessed as growth inhibition after 72 hrs by CellTiter-Glo luminescent cell viability assay; type: functional; in short: as §3
[11] = Solubility of the compound in FaSSIF; type: ADME
[12] = Half life in mouse liver microsomes by LC-MS/MS analysis; type: ADME
In short: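 Liver microsomes incubated with compound and NADPH at 37 °C. Samples taken at several time points, centrifuged, and supernatants analyzed by LC−MS/MS. t1/2 and CL calculated by first-order kinetics. Testosterone, propranolol and clozapine served as positive controls.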

[13] = Half life in ICR mouse at 1 mg/kg, iv by LC-MS analysis; type: ADME, organism-based; parameters: dose 1 mg/kg, route intravenous; details: in vivo
In short: (§4)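 ICR mice (n = 3) given a single intravenous injection at 1 mg/kg. Blood sampled at various time points and analyzed by LC−MS to derive t1/2, CL and Vss.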

[14] = Clearance in ICR mouse at 1 mg/kg, iv by LC-MS analysis; type: ADME, organism-based; parameters: dose 1 mg/kg, route intravenous; details: in vivo; in short: as §4
[15] = Antitumor activity against human DOHH2 cells xenografted in CB17 SCID mouse assessed as tumor growth inhibition at 10 mg/kg, iv qd administered for 14 days measured over 14 days of compound treatment relative to vehicle-treated control; details: DOHH-2, iv, 336 h, read-out: TGI
[16] = Plasma concentration in CB17 SCID mouse xenografted with human DOHH2 cells at 20 mg/kg, iv qd administered for 14 days measured at 24 hrs post last dose; type: ADME, organism-based, DOHH-2; parameters: dose 20 mg/kg, route intravenous
In short: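 Same DoHH2 xenograft study in female CB17/SCID mice, tail-vein dosing once daily for 14 days. Plasma compound concentrations determined at 2 and 24 h after the last administration.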

[17] = tested on: Mus musculus; test: Toxicity in CB17 SCID mouse xenografted with human DOHH2 cells assessed as body weight fluctuations at 10 mg/kg, iv qd administered for 14 days measured over 14 days of compound treatment; type: organism-based, DOHH-2; parameters: dose 10 mg/kg, route intravenous; details: in vivo, 336 h
In short: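 Female CB17/SCID mice carried subcutaneous DoHH2 xenografts (5 × 10⁶ cells injected), randomised at ~167 mm³ mean tumour volume into four groups (n = 6/group). Compound was given intravenously via the tail vein once daily for 14 consecutive days. Body weights were tracked over time throughout the study.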

[18] = tested on: Mus musculus; test: Toxicity in CB17 SCID mouse xenografted with human DOHH2 cells assessed as body weight fluctuations at 20 mg/kg, iv qd administered for 14 days measured over 14 days of compound treatment; type: organism-based, DOHH-2; parameters: dose 20 mg/kg, route intravenous; details: in vivo, 336 h
In short: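 DoHH2 subcutaneous xenograft in female CB17/SCID mice (5 × 10⁶ cells; dosing from ~167 mm³ mean tumor volume; n = 6/group). Daily tail-vein dosing for 14 consecutive days. Body weights followed over time across the study.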

[19] = molecular target: Cytoplasmic tyrosine-protein kinase BMX (Homo sapiens, UniProt P51813); test: Inhibition of Bmx (unknown origin) after 1 hr by HTRF assay; in short: as §2
[20] = molecular target: Tyrosine-protein kinase Lck (Homo sapiens) (UniProt P06239); test: Inhibition of Lck (unknown origin) at 0.5 uM by [33P]-ATP filter binding assay; in short: as §1
Chain of Tyrosine-protein kinase Lck (Homo sapiens) (P06239 2-509 limits assumed): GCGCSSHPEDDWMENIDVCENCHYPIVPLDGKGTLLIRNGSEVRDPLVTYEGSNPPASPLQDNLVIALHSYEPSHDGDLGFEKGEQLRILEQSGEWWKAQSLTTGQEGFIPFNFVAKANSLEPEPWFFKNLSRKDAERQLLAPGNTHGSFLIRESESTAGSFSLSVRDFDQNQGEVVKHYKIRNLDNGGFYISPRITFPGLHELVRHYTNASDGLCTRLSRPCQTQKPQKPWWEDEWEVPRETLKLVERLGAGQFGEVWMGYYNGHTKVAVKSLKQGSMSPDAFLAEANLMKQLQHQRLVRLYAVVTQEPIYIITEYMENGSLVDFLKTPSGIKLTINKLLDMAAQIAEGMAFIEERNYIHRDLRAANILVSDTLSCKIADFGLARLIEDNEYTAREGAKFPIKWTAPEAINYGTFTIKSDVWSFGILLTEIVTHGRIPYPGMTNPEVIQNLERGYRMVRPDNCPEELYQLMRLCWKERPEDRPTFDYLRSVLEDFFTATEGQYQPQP

T1 sequence (Q06187 whole entry, the tested form may be a part): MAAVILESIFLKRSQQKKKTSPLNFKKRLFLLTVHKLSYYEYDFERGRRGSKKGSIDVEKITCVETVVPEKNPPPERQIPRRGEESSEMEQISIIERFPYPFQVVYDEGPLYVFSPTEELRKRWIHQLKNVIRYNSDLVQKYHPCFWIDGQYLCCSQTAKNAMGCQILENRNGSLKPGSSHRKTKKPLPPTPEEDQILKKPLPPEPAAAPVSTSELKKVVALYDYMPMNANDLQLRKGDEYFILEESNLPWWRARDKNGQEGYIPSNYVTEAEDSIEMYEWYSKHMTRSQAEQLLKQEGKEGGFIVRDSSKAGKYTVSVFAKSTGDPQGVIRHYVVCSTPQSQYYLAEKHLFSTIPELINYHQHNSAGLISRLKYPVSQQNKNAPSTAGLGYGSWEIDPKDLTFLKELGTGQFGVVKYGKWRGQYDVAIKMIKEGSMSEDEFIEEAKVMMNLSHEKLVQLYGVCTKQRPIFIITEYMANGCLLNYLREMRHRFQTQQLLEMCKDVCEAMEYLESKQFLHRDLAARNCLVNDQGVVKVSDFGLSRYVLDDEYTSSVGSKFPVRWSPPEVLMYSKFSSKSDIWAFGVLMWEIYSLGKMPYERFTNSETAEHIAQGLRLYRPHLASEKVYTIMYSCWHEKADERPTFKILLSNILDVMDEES
Chain of Receptor tyrosine-protein kinase erbB-2 (P04626 whole entry): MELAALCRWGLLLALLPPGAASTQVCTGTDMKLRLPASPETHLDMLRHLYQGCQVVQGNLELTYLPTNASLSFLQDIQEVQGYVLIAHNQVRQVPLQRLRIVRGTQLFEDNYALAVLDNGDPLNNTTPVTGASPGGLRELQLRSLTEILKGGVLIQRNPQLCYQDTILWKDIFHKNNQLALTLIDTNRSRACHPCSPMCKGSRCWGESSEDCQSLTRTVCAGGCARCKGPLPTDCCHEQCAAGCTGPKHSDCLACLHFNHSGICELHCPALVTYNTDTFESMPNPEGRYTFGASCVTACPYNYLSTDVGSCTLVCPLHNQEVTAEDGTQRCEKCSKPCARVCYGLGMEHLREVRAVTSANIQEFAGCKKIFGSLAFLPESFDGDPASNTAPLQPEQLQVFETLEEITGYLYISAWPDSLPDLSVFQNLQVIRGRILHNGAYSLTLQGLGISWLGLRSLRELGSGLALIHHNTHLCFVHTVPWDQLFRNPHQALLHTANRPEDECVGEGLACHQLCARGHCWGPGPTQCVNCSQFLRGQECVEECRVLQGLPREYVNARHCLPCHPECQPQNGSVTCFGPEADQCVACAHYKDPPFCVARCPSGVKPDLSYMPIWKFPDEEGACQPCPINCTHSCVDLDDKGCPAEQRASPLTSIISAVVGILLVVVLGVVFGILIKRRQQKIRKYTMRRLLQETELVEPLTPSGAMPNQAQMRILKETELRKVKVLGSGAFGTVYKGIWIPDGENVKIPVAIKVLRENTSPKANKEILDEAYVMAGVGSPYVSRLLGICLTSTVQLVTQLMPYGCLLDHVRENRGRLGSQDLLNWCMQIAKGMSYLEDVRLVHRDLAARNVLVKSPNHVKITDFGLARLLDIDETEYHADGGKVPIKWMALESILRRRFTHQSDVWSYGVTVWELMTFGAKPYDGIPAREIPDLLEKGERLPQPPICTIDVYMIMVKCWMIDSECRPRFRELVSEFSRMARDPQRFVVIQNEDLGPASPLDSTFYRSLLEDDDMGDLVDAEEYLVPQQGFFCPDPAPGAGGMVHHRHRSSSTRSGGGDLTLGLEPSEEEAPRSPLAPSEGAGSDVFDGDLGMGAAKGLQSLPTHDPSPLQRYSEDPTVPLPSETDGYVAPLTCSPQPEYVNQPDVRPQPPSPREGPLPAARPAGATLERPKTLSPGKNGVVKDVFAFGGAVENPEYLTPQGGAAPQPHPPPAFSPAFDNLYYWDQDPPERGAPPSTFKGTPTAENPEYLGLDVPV
Chain of Cytoplasmic tyrosine-protein kinase BMX (P51813 whole entry): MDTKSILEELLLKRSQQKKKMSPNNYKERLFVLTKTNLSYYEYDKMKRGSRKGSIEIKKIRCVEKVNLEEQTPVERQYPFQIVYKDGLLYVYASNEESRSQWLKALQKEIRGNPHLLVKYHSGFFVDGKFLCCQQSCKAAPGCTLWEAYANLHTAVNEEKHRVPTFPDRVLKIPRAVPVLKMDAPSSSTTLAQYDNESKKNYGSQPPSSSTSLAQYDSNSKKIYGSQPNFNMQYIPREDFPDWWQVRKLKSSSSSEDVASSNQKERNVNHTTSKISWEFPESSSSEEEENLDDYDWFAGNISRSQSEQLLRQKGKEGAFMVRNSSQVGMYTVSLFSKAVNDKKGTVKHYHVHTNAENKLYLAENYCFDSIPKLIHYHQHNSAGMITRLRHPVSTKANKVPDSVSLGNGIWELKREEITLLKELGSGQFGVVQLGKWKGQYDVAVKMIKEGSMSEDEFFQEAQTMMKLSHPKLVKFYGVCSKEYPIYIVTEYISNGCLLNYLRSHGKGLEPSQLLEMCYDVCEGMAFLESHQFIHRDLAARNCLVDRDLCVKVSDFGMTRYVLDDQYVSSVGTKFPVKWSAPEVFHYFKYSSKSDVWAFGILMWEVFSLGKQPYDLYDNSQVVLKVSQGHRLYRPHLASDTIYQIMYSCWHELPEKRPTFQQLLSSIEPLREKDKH

SMILES: C=CC(=O)Nc1cccc(Nc2ncc(NC(=O)c3cc(NC(=O)c4cccc(C(F)(F)F)c4)ccc3C)cn2)c1
- inhibition [1]: Active
- inhibition [2]: inactive
- inhibition [3]: inactive
- IC50 [4]: 19 nM
- Activity [5]: Active
- Activity [6]: Active
- growth inhibition (GI) [7]: Active
- GI50 [8]: 8 nM
- GI50 [9]: 38 nM
- GI50 [10]: 31 nM
- solubility [11]: 7.02 µM (≈ 3.93 µg/mL)
- half-life [12]: 0.64 h
- half-life [13]: 2.8 h
- clearance [14]: 6.85 mL/min/kg
- inhibition in vivo at 10 mg/kg [15]: 60%
- concentration at 24 h [16]: 13 ng/mL
- Activity [17]: Non-toxic
- Activity [18]: Non-toxic
- IC50 [19]: 1.9 nM
- inhibition [20]: Active
